# STEP inh: blocks human striatal-enriched tyrosine phosphatase | inhibition, % at 20 µM | 360,000 compounds, 0.25% hits | recombinant STEP, OMFP fluorogenic substrate, fluorescence | P54829;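 active means inhibition at 20 µM, scaled per plate between control wells, above about 37%, limit read from the data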;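 further: 0% = DMSO with enzyme and substrate and 100% = substrate only without enzyme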
#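 Assay system: isolated STEP enzyme. Buffer or medium: pH 6.0 Bis-Tris with DTT and Tween 20. Also added: fluorogenic phosphatase substrate OMFP at 25 µM final. Dosing: 20 µM, 1% DMSO. Timing: 20 min reaction, room temperature, in the dark. Measured by: fluorescence intensity, excitation 480 nm, emission 540 nm. Evaluation: normalized % inhibition.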
# GRK2 inh: blocks RNA aptamer binding to human GRK2; AID 488847; bead flow cytometry, FAM-aptamer displacement from GRK2; 330,000 compounds, 0.59% hits; P25098; inhibition of aptamer binding, % at 10 µM;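 active means inhibition of aptamer binding above 40%, roughly 3 SD of noise, on plates passing a quality check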;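 further: median bead fluorescence of bound FAM aptamer so fluorescent compounds give negative values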
# LMPTP inh: LMPTP (human) inhibition; P24666; inhibition, % at 20 µM; 360,000 compounds, 0.22% hits; recombinant LMPTP-A, OMFP fluorogenic substrate, fluorescence intensity;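 active means compounds that cut the enzyme signal by at least half of the control window in the single-dose screen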;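 further: plate controls were DMSO wells with enzyme plus substrate for no effect and substrate without enzyme for full effect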
# Target sequence (P24666 whole entry, looked up): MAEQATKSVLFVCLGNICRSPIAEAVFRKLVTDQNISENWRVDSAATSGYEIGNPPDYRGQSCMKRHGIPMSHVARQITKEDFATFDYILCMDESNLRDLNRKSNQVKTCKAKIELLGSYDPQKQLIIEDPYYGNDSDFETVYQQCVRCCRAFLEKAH
#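 Test system: LMPTP-A phosphatase enzyme; input: 0.625 nM LMPTP-A final; reagent: OMFP substrate, 400 µM final; compound dosing: 20 µM single dose, 3% DMSO; incubation: 50 min dark incubation at room temperature; measured by: endpoint fluorescence intensity from OMFP dephosphorylation; measure: % inhibition relative to no-enzyme and uninhibited control wells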
# SUMO1-SIM PPI: SUMO1-SIM interaction modulation | 360,000 compounds, 0.33% hits | inhibition, % at 20 µM | P63165 | SUMO1 binding to a labelled peptide, TR-FRET, 1 h; in the data active means inhibition above about 37%
# Target sequence (P63165 whole entry, looked up): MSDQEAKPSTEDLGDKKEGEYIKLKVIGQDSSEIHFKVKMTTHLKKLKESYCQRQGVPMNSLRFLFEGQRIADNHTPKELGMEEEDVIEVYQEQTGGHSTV
# DNMT1 inh: inhibitors of human DNMT1; DNMT1 molecular beacon, Hinp1I cleavage, fluorescence; 360,000 compounds, 0.83% hits; P26358; AID 588458; inhibition (reported as % activation of signal), % at 10 µM; in the data active means inhibition above about 50%
# Scp-1 inhibitor: Scp-1 (human) phosphatase inhibition; Q9GZU7; Recombinant Scp1, phosphopeptide, malachite green phosphate absorbance; inhibition, % at 20 µM; 340,000 compounds, 0.88% hits; AID 493091;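 active means inhibition above about 50% at 20 µM, limit read from the data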;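 further: plate controls were DMSO wells with enzyme for no effect and wells lacking enzyme for full effect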
# Target sequence (Q9GZU7 76-261 limits assumed): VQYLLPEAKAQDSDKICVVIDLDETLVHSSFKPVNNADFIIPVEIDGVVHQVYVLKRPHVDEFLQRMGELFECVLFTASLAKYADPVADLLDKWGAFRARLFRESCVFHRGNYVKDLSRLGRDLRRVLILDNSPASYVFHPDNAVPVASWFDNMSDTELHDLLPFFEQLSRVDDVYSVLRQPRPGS
#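 Test system: SCP-1 catalytic domain; Buffer or medium: Acidic Tris acetate buffer with magnesium and detergent; Also added: Phosphorylated 17-residue peptide substrate; Compound: single 20 µM dose, 1% DMSO; Schedule: enzyme reaction 45 min at room temperature, colour 5 min, stabilisation 30 min; Signal: Phosphate-binding colour reagent, absorbance read at 630 nm.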
# Scp1 confirm: confirmation of human Scp-1 phosphatase inhibitors. shares compounds with Scp-1 inhibitor. recombinant SCP-1 catalytic domain, phosphate release, malachite green absorbance. inhibition, % at 20 µM. 2,500 compounds, 61% hits. AID 540281;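 further: plate controls were DMSO with enzyme for no effect and buffer wells lacking enzyme for full effect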
# Scp-1 MG ctr: colorimetric interference in Scp-1 counter-screen. Colorimetric interference counterscreen, malachite green absorbance 630 nm. shares compounds with Scp-1 inhibitor. 2,500 tested, under 10 active. AID 540313. apparent inhibition (interference), % at 20 µM;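 further: compounds added after enzyme reaction finished so only phosphate colour detection is probed; plate controls were DMSO wells with completed Scp-1 reaction for no effect and substrate wells lacking enzyme for full effect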
# Scp1 DSF: Scp-1 (human) binding by thermal shift; shares compounds with Scp-1 inhibitor; Recombinant SCP1, Sypro Orange thermal shift Tm; thermal shift relative to vanadate control, % at 40 µM; 1,500 compounds, 25% hits; AID 540329;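 active means substances whose mean melting-temperature shift, as a percentage of the reference inhibitor's shift, reaches about 5.3%, limit read from the data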;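 further: 0% = Tm of DMSO wells and 100% = Tm with sodium orthovanadate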
# DNMT1 confirm: DNMT1 inhibition confirmation, single concentration; shares compounds with DNMT1 inh; DNMT1 molecular beacon HinP1I cleavage, fluorescence; inhibition, % at 10 µM; 2,300 compounds, 8% hits;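 active means average inhibition of at least 30% in the single-concentration confirmation test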
# DNMT1 interf: beacon fluorescence artifact counter-screen. activation (fluorescence interference), % at 10 µM. shares compounds with DNMT1 inh. 2,300 compounds, 1% hits. DNMT1 molecular beacon spectral interference counterscreen, fluorescence 485/520;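 active means activation of at least 30% at 10 µM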;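 further: DNMT1 catalytic domain with a HinP1I cleavage step and a FAM/dabcyl DNA beacon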
# STEP inh conf: confirmation of human STEP phosphatase inhibitors; shares compounds with STEP inh; recombinant STEP, OMFP fluorogenic substrate, fluorescence; inhibition, % at 20 µM; 520 compounds, 32% hits; call rule not given here;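 further: 0% = enzyme with substrate plus DMSO and 100% = substrate without enzyme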
# Starred values were filed as active, the others as inactive; x = no result shown. This is a sample that favours compounds with a hit; in the whole collection about 2.2% have one here.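 How the source made its calls, unless noted: active means inhibition of at least 30% at 20 µM; inactive means the rest.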
SMILES,STEP inh,GRK2 inh,LMPTP inh,SUMO1-SIM PPI,DNMT1 inh,Scp-1 inhibitor,Scp1 confirm,Scp-1 MG ctr,Scp1 DSF,STEP inh conf,others
O=C(N/N=C/c1ccccc1F)c1cc2c(ccc3ccccc32)o1,96.8*,0.0,35.5,10.4,81.9*,103.0*,67.2*,-10.9,-18.1,11.1,DNMT1 confirm=6.3;DNMT1 interf=-0.5
CC1NC(=O)NC1CCCCCC(=O)Nc1ccc(F)c(Cl)c1 (stereo not drawn),1.3,0.0,-1.4,0.4,-3.4,-0.4,0.1,-6.8,x,x,
COCCNC(=O)C1(C)CCCN(C(=O)c2ccc(C(F)(F)F)cc2)C1 (stereo not drawn),-1.3,x,-2.2,3.6,0.0,x,x,x,x,x,
CN(C)c1ccc(C(=O)c2ccc(O)cc2O)cc1,-0.3,3.0,1.0,-4.9,-4.5,-14.5,x,x,x,x,
COc1ccc2cc3c(N)nn(C(=O)c4cccc(F)c4)c3nc2c1,95.6*,1.0,25.9,85.2*,42.6,96.3*,60.4*,-16.4,-21.5,21.3*,
Cn1c2ccccc2c(=O)c2c(=O)n(-c3ccc(F)cc3)c(-c3cccs3)nc21,43.7*,0.0,47.4,-20.8,-1.9,101.3*,53.8*,-12.6,-3.9,17.2,
O=C1CCCC(O)=C1C(C#Cc1ccccc1)C1=C(O)CCCC1=O,2.7,3.0,1.9,-3.4,-6.0,0.4,x,x,x,x,
COc1ccc(-c2csc(N(CCCN3CCOCC3)C(=O)c3ccco3)n2)cc1,17.2,1.0,-0.5,7.5,-5.1,2.5,x,x,x,x,
COC(=O)/C(=C\c1ccc([N+](=O)[O-])o1)NC(=O)c1ccccc1,1.5,0.0,0.1,-20.1,5.5,-3.3,x,x,x,x,
O=C(N/N=C\c1ccc(OC(=O)c2cccs2)cc1)c1ccc(Cl)cc1,93.9*,0.0,93.9*,6.1,42.8,96.3*,81.4*,-11.7,-23.9,5.6,
O=S(=O)(Nc1ccccc1)c1cccc2nsnc12,84.4*,18.0,58.5*,-14.2,43.7,77.7*,58.8*,-10.9,-16.2,40.2*,
CN(C)c1ccc(C(=O)OCC(=O)Nc2ccc(S(N)(=O)=O)cc2)cc1,40.5*,3.0,17.8,58.1*,7.0,98.8*,75.2*,-16.4,10.9*,101.2*,
Cc1ccc(S(=O)(=O)N2CCN(C(=O)COC(=O)CCc3ccccc3)CC2)c(C)c1,-0.3,0.0,0.8,1.1,-0.3,-10.7,x,x,x,x,
CN1C[C@@H]2[C@@H]3C(=O)N(Cc4ccccc4)C(=O)[C@@H]3[C@](Cc3ccccc3)(C1=O)N2C(=O)c1ccc(Cl)cc1,0.1,x,-0.6,3.0,-5.7,-3.0,x,x,x,x,
C/C(CC(=O)NCc1ccco1)=N\NC(=O)Cc1ccccc1,-1.9,0.0,-2.0,1.2,-3.6,-1.9,x,x,x,x,
O=C(COc1ccc(/C=N/NC(=O)c2ccccc2O)cc1)Nc1ccccc1,84.7*,0.0,66.7*,0.7,-3.8,65.0*,64.8*,2.3,-10.7,24.1*,
CCN(c1ccccc1)S(=O)(=O)c1cc(C(=O)O)ccc1C,94.7*,8.0,60.4*,12.1,85.0*,56.4*,46.3*,-14.7,-0.3,19.1,DNMT1 confirm=0.5;DNMT1 interf=0.7
CC(/C=N/NC(=O)c1ccc(Br)cc1)=C\c1ccccc1,54.9*,0.0,54.7*,-4.1,50.1*,94.1*,89.2*,-3.2,-20.7,-1.8,DNMT1 confirm=1.2;DNMT1 interf=1.6
Cc1cccc(Nc2nn3c(=O)c4ccccc4nc3s2)c1,96.5*,0.0,47.4,7.4,94.3*,106.4*,68.9*,-22.1,-10.4,29.2*,DNMT1 confirm=12.6;DNMT1 interf=3.4
CC(COC(=O)c1ccccc1)(COC(=O)c1ccccc1)/[N+]([O-])=C/c1ccccc1,-0.5,3.0,0.9,-0.8,1.2,-6.8,x,x,x,x,
CCCN(C(=O)CSc1nnc(-c2ccc3c(c2)OCO3)o1)C1CCS(=O)(=O)C1 (stereo not drawn),-1.0,x,-0.7,2.8,1.8,x,x,x,x,x,
CCc1sc(C(=O)Nc2ccc3c(c2)OCCO3)cc1Br,-2.3,2.0,-0.5,-0.5,3.5,x,x,x,x,x,
COC(=O)c1ccc(-c2sc3nc(N4CCOCC4)c4c(c3c2N)CCCC4)o1,x,23.0,x,x,x,37.7,x,x,x,x,
O=C(CSc1nnc2c(n1)[nH]c1ccc(F)cc12)NCc1ccc(F)cc1,59.9*,0.0,11.9,-1.5,5.0,64.8*,25.3,-10.1,x,-4.0,
COc1cc(/C=C(\C#N)C(=O)Nc2cccc(C(=O)O)c2)ccc1OCc1ccc(C)cc1,60.7*,7.0,0.0,9.6,4.6,86.4*,72.4*,-18.9,0.9,6.4,
SMILES,STEP inh,GRK2 inh,LMPTP inh,SUMO1-SIM PPI,DNMT1 inh,Scp-1 inhibitor,Scp1 confirm,Scp-1 MG ctr,Scp1 DSF,STEP inh conf,others
O=C(N/N=C/c1ccc(OC(=O)c2ccc3c(c2)OCO3)cc1)c1cncc(Br)c1,98.7*,0.0,86.0*,-3.3,117.2*,94.1*,85.9*,-13.1,-25.8,11.3,DNMT1 confirm=4.5;DNMT1 interf=-9.5
COc1ccc(-c2noc3c2-c2nc(-c4ccccc4Cl)sc2CC3)cc1,2.4,9.0,1.8,-1.0,0.1,-17.0,x,x,x,x,
CCOc1ccc(N=C2NC(=O)S/C2=C\c2ccc(Cl)cc2)cc1,50.7*,0.0,47.4,-3.9,84.3*,111.7*,41.2*,-9.8,-1.9,32.6,DNMT1 confirm=0.2;DNMT1 interf=-6.4
C=CCNC(=S)N1CCN(c2cc3c(cc2F)c(=O)c(C(=O)O)cn3CC)CC1,1.0,0.0,19.2,6.5,-0.6,-17.9,x,x,x,x,
Cn1c(=O)[nH]c(=O)c2c1nc(SCCN1CCOCC1)n2CCCc1ccccc1,1.4,1.0,-1.7,-3.9,1.3,1.5,x,x,x,x,
O=C(O)Cc1cccc(=O)c(O)c1C(=O)O,68.3*,x,18.8,17.5,86.1*,79.0*,54.4*,-9.0,6.3*,87.7*,
CC(C)(C)NC(=O)C(C1CC1)n1c(=O)c(-c2ccccc2)nc2ccccc21 (stereo not drawn),x,x,-0.6,-11.1,x,x,x,x,x,x,
O=C(O)c1ccc2c(c1)C(=O)N(c1cccc(-c3nc4ccccc4s3)c1)C2=O,81.3*,0.0,4.4,-4.8,0.5,93.2*,85.5*,-6.0,5.4*,47.0*,
